Source: ChEMBL document CHEMBL1124112, “Indoline analogues of idazoxan: potent alpha 2-antagonists and alpha 1-agonists” (J Med Chem, 1988)

What was measured:
[1] = target: T1, Adrenergic receptor alpha-2 (Rattus norvegicus, UniProt P22086+P19328+P22909); assay: Inhibition of saturable binding of [3H]idazoxan to alpha2-site in rat cerebral cortical membranes.; type: cell membranes, Membrane
T1 sequence (P22086 whole entry): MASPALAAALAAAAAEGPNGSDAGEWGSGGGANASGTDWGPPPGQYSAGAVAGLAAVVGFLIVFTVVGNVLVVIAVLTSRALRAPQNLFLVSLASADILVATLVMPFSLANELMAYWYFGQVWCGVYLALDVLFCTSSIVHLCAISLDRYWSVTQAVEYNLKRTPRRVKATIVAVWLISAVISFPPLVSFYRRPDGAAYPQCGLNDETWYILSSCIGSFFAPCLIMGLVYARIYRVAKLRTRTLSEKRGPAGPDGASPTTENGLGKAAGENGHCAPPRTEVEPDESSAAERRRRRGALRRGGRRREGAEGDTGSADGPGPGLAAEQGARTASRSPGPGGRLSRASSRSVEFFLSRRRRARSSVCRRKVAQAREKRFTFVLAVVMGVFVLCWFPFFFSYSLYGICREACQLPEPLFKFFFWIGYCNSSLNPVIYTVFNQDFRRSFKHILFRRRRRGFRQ
T1 sequence (P19328 whole entry): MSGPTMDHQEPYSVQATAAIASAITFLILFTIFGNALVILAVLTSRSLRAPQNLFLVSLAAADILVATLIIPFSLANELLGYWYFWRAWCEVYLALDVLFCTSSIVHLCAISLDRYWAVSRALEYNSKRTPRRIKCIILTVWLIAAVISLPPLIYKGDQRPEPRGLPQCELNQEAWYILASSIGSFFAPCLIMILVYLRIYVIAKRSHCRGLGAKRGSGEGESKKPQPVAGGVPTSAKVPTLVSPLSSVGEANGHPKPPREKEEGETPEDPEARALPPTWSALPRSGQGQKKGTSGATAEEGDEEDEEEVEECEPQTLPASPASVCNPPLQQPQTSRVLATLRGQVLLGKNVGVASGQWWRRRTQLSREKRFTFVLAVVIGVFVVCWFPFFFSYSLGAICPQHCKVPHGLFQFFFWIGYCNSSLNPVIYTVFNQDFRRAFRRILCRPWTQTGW
T1 sequence (P22909 whole entry): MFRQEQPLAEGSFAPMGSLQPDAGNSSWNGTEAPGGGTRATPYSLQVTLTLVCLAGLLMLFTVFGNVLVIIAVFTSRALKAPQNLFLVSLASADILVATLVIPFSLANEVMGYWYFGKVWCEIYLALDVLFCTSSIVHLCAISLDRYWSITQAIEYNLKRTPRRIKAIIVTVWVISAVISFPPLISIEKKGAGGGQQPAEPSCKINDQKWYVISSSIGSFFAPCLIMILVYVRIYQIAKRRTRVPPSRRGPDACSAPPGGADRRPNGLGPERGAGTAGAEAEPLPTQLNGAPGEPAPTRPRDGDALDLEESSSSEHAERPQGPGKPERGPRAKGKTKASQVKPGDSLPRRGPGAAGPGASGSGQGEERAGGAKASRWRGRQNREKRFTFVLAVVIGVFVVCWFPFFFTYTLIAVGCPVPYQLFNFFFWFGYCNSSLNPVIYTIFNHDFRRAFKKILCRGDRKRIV

[2] = test system: Rattus norvegicus; assay: In vivo ED40 is the raising diastolic blood pressure by 40 mm Hg in pithed rats. (postjunctional); type: functional; details: Artery
Outline: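 Pithed rats, compound given iv in cumulative doses. ED40 is the dose (μg/kg) raising diastolic blood pressure by 40 mmHg. Separate groups of rats (n = 4-6).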

[3] = test system: Rattus norvegicus; assay: In vivo dose required to inhibit vas deferens contraction by 25% after pretreatment with prazosin in pithed rats. (prejunctional); type: functional
Outline: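 Pithed rats pretreated with prazosin (1 mg/kg). Compound given iv in cumulative doses. ED25 is the dose (μg/kg) inhibiting vas deferens contraction by 25%. Separate groups of rats (n = 4-6).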

c1ccc(CN2c3ccccc3CC2C2=NCCN2)cc1 (stereo not drawn)
Ki [1]: 1.87 nM
ED40 [2]: 0.308 mg/kg
ED25 [3]: 0.0095 mg/kg
